One may read the pKi as −log10 of the Ki, conventionally taken in molar units. A low value points to a high Ki.

Assay [1] concerns the target Metabotropic glutamate receptor 5 (Rattus norvegicus, UniProt P31424). The assay can be described thus: Displacement of [3H]MPEP from mGluR5 in rat brain. The class given is tissue-based. The essentials:
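Competition binding on rat brain homogenate mGlu5 against [3H]MPEP at 1.0 nM. Run by the NIMH Psychoactive Drug Screening Program. Ki derived from triplicate determinations, n = 6 for some ligands. Values cited from earlier work were not measured here.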

Assay [2] addresses Metabotropic glutamate receptor 1 (Homo sapiens, UniProt Q13255). The assay can be described thus: Binding affinity to mGluR1 receptor.
In assay [3] the target is Alpha-1A adrenergic receptor (Homo sapiens, UniProt P35348). The assay can be described thus: Binding affinity to adrenergic alpha1A receptor.
For assay [4], the target named is Alpha-1B adrenergic receptor (Homo sapiens, UniProt P35368). The assay can be described thus: Binding affinity to adrenergic Alpha-1B receptor.
Alpha-1B adrenergic receptor, sequence (P35368 whole entry): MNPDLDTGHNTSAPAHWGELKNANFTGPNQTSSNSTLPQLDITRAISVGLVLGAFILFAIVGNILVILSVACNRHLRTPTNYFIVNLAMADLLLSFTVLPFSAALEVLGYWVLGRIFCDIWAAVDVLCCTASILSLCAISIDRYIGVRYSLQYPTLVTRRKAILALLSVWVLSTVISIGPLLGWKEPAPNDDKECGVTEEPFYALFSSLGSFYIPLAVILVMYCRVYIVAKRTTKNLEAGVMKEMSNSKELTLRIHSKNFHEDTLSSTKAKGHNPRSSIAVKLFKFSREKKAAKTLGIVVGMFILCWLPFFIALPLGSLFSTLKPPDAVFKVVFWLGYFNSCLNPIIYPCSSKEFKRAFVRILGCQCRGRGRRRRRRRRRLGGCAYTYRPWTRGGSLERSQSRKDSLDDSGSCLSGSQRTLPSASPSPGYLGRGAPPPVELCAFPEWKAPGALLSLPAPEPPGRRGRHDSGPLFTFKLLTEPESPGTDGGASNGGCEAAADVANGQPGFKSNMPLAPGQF
The target of assay [5] is Metabotropic glutamate receptor 6 (Homo sapiens, UniProt O15303). The assay can be described thus: Binding affinity to mGluR6 receptor.
The target in assay [6] is Sodium-dependent serotonin transporter (Homo sapiens, UniProt P31645). The assay can be described thus: Binding affinity to SERT receptor.
Assay [7] deals with Beta-3 adrenergic receptor (Homo sapiens, UniProt P13945). The assay can be described thus: Binding affinity to adrenergic beta3 receptor.
The target in another assay is Histamine H4 receptor (Homo sapiens, UniProt Q9H3N8). The assay can be described thus: Binding affinity to histamine H4 receptor.
Assay [8] addresses Sodium-dependent noradrenaline transporter (Homo sapiens, UniProt P23975). The assay can be described thus: Binding affinity to NET.
Assay [9] has as its target 5-hydroxytryptamine receptor 5A (Homo sapiens, UniProt P47898). The assay can be described thus: Binding affinity to 5HT5A receptor.
Assay [10] concerns the target Metabotropic glutamate receptor 2 (Homo sapiens, UniProt Q14416). The assay can be described thus: Binding affinity to mGluR2 receptor.
Another assay deals with D(2) dopamine receptor (Homo sapiens, UniProt P14416). The assay can be described thus: Binding affinity to dopamine D2 receptor.
The target of assay [11] is Alpha-2B adrenergic receptor (Homo sapiens, UniProt P18089). The assay can be described thus: Binding affinity to adrenergic alpha2B receptor.
Alpha-2B adrenergic receptor, sequence (P18089 whole entry): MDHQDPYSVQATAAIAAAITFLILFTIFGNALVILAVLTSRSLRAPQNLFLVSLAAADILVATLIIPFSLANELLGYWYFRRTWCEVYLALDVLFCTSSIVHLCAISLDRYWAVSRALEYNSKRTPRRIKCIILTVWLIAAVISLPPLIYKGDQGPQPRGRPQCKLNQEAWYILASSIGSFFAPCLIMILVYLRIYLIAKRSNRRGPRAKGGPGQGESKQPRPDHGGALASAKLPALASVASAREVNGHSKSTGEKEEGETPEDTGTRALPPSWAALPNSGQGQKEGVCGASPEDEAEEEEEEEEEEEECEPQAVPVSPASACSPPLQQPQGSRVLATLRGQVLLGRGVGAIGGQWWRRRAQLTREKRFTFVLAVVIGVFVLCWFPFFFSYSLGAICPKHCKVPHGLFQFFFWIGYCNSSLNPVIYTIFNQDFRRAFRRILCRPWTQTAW
Assay [12] concerns the target 5-hydroxytryptamine receptor 1D (Homo sapiens, UniProt P28221). The assay can be described thus: Binding affinity to 5HT1D receptor.
Assay [13] has as its target Beta-1 adrenergic receptor (Homo sapiens, UniProt P08588). The assay can be described thus: Binding affinity to adrenergic beta1 receptor.
For assay [14], the target named is Kappa-type opioid receptor (Homo sapiens, UniProt P41145). The assay can be described thus: Binding affinity to KOR.
In assay [15] the target is 5-hydroxytryptamine receptor 7 (Homo sapiens, UniProt P34969). The assay can be described thus: Binding affinity to 5HT7 receptor.
Assay [16] has as its target Sigma non-opioid intracellular receptor 1 (Homo sapiens, UniProt Q99720). The assay can be described thus: Binding affinity to sigma 1 receptor.
For another assay, the target named is D(4) dopamine receptor (Homo sapiens, UniProt P21917). The assay can be described thus: Binding affinity to dopamine D4 receptor.
The next assay deals with Histamine H1 receptor (Homo sapiens, UniProt P35367). The assay can be described thus: Binding affinity to histamine H1 receptor.
The target of another assay is Histamine H2 receptor (Homo sapiens, UniProt P25021). The assay can be described thus: Binding affinity to histamine H2 receptor.
Assay [17] concerns the target Muscarinic acetylcholine receptor M5 (Homo sapiens, UniProt P08912). The assay can be described thus: Binding affinity to muscarinic M5 receptor.
The target in assay [18] is 5-hydroxytryptamine receptor 2B (Homo sapiens, UniProt P41595). The assay can be described thus: Binding affinity to 5HT2B receptor.
Assay [19] addresses 5-hydroxytryptamine receptor 2A (Homo sapiens, UniProt P28223). The assay can be described thus: Binding affinity to 5HT2A receptor.
Assay [20] addresses 5-hydroxytryptamine receptor 2C (Homo sapiens, UniProt P28335). The assay can be described thus: Binding affinity to 5HT2C receptor.
Assay [21] addresses 5-hydroxytryptamine receptor 6 (Homo sapiens, UniProt P50406). The assay can be described thus: Binding affinity to 5HT6 receptor.
Assay [22] concerns the target Muscarinic acetylcholine receptor M4 (Homo sapiens, UniProt P08173). The assay can be described thus: Binding affinity to muscarinic M4 receptor.
Assay [23] can be described thus: Binding affinity to benzodiazepine receptor in rat brain. The class given is tissue-based.
Assay [24] has as its target Muscarinic acetylcholine receptor M2 (Homo sapiens, UniProt P08172). The assay can be described thus: Binding affinity to muscarinic M2 receptor.
For assay [25], the target named is 5-hydroxytryptamine receptor 1A (Homo sapiens, UniProt P08908). The assay can be described thus: Binding affinity to 5HT1A receptor.
5-hydroxytryptamine receptor 1A, sequence (P08908 whole entry): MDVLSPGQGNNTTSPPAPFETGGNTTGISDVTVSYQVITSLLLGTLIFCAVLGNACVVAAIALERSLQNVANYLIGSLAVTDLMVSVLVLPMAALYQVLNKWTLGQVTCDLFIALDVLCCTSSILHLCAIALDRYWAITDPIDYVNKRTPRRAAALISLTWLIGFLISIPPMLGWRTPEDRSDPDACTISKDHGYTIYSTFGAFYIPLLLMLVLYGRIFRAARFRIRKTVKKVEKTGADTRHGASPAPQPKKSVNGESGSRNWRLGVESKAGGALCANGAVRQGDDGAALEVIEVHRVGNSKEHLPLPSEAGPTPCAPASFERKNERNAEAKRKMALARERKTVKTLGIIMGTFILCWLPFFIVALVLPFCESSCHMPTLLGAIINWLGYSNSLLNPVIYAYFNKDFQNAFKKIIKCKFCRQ
Assay [26] concerns the target Metabotropic glutamate receptor 8 (Homo sapiens, UniProt O00222). The assay can be described thus: Binding affinity to mGluR8 receptor.
The next assay deals with Mu-type opioid receptor (Homo sapiens, UniProt P35372). The assay can be described thus: Binding affinity to MOR.
Assay [27] addresses Beta-2 adrenergic receptor (Homo sapiens, UniProt P07550). The assay can be described thus: Binding affinity to adrenergic beta2 receptor.
For another assay, the target named is D(3) dopamine receptor (Homo sapiens, UniProt P35462). The assay can be described thus: Binding affinity to dopamine D3 receptor.
Assay [28] in a line: Binding affinity to NMDA receptor PCP binding site.
The target of assay [29] is 5-hydroxytryptamine receptor 1B (Homo sapiens, UniProt P28222). The assay can be described thus: Binding affinity to 5HT1B receptor.
Assay [30] addresses 5-hydroxytryptamine receptor 3A (Homo sapiens, UniProt P46098). The assay can be described thus: Binding affinity to 5HT3 receptor.
The target in assay [31] is Alpha-2A adrenergic receptor (Homo sapiens, UniProt P08913). The assay can be described thus: Binding affinity to adrenergic alpha2A receptor.
The target in assay [32] is Metabotropic glutamate receptor 4 (Homo sapiens, UniProt Q14833). The assay can be described thus: Binding affinity to mGluR4 receptor.
Assay [33] has as its target 5-hydroxytryptamine receptor 1E (Homo sapiens, UniProt P28566). The assay can be described thus: Binding affinity to 5HT1E receptor.
Assay [34] is described as follows: Binding affinity to GABAA receptor.
Assay [35] is described as follows: Binding affinity to sigma 2 receptor.
For assay [36], the target named is Muscarinic acetylcholine receptor M1 (Homo sapiens, UniProt P11229). The assay can be described thus: Binding affinity to muscarinic M1 receptor.
For assay [37], the target named is Delta-type opioid receptor (Homo sapiens, UniProt P41143). The assay can be described thus: Binding affinity to DOR.
Delta-type opioid receptor, sequence (P41143 whole entry): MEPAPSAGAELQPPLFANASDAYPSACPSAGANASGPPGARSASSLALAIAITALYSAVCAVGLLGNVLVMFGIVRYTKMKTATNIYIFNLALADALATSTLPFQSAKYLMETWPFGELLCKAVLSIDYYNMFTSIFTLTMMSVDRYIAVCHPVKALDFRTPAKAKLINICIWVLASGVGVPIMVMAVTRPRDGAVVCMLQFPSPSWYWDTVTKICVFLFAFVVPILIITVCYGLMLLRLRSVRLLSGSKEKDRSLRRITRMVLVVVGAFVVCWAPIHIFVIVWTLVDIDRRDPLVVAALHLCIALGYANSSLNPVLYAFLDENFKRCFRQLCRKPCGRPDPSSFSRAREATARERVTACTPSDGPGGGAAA
A further assay concerns the target D(1B) dopamine receptor (Homo sapiens, UniProt P21918). The assay can be described thus: Binding affinity to dopamine D5 receptor.
The target in assay [38] is Alpha-2C adrenergic receptor (Homo sapiens, UniProt P18825). The assay can be described thus: Binding affinity to adrenergic Alpha-2C receptor.
Assay [39] concerns the target Muscarinic acetylcholine receptor M3 (Homo sapiens, UniProt P20309). The assay can be described thus: Binding affinity to muscarinic M3 receptor.
The target of the next assay is D(1A) dopamine receptor (Homo sapiens, UniProt P21728). The assay can be described thus: Binding affinity to dopamine D1 receptor.
The target in the next assay is Histamine H3 receptor (Homo sapiens, UniProt Q9Y5N1). The assay can be described thus: Binding affinity to histamine H3 receptor.
Assay [40] deals with Sodium-dependent dopamine transporter (Homo sapiens, UniProt Q01959). The assay can be described thus: Binding affinity to DAT.
For assay [41], the target named is Alpha-1D adrenergic receptor (Homo sapiens, UniProt P25100). The assay can be described thus: Binding affinity to adrenergic Alpha-1D receptor.
Alpha-1D adrenergic receptor, sequence (P25100 whole entry): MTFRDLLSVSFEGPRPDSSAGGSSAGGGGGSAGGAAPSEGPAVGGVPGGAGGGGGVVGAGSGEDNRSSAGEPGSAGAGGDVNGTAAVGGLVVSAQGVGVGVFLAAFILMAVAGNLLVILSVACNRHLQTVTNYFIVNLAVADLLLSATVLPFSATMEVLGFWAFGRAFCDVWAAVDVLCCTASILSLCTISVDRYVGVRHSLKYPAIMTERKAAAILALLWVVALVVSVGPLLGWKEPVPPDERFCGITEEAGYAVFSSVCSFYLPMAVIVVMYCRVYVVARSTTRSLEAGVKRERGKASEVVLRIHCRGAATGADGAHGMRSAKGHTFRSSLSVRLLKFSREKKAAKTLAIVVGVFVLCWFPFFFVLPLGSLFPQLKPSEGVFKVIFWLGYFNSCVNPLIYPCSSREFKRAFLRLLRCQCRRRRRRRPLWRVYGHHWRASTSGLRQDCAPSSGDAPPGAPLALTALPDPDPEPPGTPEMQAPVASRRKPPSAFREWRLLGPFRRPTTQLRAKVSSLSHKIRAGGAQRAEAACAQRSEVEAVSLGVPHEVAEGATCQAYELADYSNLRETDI

pKi: −log10 of the molar value. Some results are limits rather than exact numbers.

Metabotropic glutamate receptor 5, sequence (P31424 whole entry): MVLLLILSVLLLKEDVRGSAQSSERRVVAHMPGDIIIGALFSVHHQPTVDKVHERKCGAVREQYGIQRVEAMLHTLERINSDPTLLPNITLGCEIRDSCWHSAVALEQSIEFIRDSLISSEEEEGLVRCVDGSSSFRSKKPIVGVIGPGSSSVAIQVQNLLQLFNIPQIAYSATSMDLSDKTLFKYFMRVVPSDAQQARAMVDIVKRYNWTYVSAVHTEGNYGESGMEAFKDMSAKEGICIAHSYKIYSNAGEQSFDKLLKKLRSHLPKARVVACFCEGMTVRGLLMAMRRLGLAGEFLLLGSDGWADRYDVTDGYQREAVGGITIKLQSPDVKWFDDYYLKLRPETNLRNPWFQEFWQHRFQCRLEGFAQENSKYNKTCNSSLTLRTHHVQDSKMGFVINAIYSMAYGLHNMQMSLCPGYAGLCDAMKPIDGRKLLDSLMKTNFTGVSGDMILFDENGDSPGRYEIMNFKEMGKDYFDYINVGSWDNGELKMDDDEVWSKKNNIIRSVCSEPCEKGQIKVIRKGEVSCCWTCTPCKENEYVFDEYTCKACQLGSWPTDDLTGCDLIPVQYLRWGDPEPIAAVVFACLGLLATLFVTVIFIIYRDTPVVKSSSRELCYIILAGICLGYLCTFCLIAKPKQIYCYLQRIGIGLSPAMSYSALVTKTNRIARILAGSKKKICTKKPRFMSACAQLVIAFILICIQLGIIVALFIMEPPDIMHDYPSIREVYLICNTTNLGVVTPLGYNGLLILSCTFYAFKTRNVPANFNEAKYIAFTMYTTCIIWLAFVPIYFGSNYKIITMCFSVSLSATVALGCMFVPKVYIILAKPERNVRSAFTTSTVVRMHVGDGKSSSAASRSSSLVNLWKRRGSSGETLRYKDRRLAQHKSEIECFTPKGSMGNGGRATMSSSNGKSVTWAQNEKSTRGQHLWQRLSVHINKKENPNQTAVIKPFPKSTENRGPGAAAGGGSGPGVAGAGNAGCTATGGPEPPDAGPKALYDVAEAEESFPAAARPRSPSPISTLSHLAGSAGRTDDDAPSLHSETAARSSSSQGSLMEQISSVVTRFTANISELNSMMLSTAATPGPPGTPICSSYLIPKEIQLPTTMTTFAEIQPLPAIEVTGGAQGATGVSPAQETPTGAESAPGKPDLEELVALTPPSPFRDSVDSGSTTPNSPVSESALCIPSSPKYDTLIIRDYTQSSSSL
Beta-1 adrenergic receptor, sequence (P08588 whole entry): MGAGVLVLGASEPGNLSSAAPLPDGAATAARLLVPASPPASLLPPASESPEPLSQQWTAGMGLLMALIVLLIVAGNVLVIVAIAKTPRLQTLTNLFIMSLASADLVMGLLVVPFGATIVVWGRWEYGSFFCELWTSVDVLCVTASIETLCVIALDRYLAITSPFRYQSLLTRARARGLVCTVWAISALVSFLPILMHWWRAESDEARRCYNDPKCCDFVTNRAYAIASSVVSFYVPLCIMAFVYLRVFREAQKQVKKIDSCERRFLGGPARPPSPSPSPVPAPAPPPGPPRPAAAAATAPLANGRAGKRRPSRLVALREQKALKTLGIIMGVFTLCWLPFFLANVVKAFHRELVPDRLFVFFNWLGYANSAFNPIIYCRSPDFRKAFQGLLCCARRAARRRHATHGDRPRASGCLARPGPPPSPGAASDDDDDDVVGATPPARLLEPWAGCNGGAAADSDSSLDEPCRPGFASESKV
Sodium-dependent noradrenaline transporter, sequence (P23975 whole entry): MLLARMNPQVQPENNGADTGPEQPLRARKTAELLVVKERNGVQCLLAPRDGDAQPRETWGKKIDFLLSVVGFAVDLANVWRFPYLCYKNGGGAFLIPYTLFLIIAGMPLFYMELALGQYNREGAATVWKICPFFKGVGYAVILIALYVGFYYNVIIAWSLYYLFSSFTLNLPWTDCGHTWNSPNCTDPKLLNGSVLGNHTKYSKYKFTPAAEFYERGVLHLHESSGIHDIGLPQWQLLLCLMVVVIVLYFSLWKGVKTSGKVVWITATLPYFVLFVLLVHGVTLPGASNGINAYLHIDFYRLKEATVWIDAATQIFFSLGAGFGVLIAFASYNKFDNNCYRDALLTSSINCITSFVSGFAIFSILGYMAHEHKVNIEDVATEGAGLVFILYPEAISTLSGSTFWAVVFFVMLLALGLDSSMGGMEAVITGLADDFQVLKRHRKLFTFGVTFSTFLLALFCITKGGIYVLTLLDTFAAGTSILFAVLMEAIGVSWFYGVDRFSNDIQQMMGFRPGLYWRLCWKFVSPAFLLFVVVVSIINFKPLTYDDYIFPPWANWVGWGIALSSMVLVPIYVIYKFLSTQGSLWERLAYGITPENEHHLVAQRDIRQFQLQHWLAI
5-hydroxytryptamine receptor 1E, sequence (P28566 whole entry): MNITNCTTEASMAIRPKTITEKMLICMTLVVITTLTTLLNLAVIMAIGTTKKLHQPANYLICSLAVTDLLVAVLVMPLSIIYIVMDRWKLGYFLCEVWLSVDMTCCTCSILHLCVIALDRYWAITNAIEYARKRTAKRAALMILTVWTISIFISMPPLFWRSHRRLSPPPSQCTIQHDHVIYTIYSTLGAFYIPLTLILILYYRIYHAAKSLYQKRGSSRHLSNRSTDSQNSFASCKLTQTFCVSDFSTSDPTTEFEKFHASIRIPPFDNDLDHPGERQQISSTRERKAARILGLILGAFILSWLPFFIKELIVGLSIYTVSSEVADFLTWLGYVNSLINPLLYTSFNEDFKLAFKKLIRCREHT

With `N#CCc1cccc(C#Cc2csc(Br)n2)c1`, the pKi in [1] was 8.48.

In turn, `N#CCc1cccc(C#Cc2csc(Cl)n2)c1` gave a pKi in [1] of 8.51.

Turning to `N#Cc1cccc(C#Cc2csc(F)n2)c1`, in assay [1], the pKi was 8.80.

For the compound `N#CCc1cccc(C#Cc2csc(N)n2)c1`, the negative logarithm of the Ki (pKi) in [1] is 8.23.

For the compound `COc1cccc(C#Cc2csc(N)n2)c1`, the pKi in assay [1] was 7.73.

For `N#Cc1cccc(C#Cc2csc(Br)n2)c1`, the pKi in assay [1] was 8.43.

In assay [1], `COc1cccc(C#Cc2csc(F)n2)c1` gave a pKi of 7.64.

For the compound `Fc1nc(C#Cc2ccccc2)cs1`, in assay [1], the pKi is 6.91.

In assay [1], `COc1cccc(C#Cc2csc(I)n2)c1` showed a pKi of 6.88.

Consider `N#Cc1cccc(C#Cc2csc(N)n2)c1`, for which the pKi in assay [1] was 9.05.

In turn, `N#Cc1cc(F)cc(C#Cc2csc(Br)n2)c1` gave a negative-log Ki (pKi) in assay [1] of 9.02.

With `N#Cc1cc(F)cc(C#Cc2csc(Cl)n2)c1`, the pKi in [1] was 9.40.

Regarding `N#Cc1cc(F)cc(C#Cc2csc(N)n2)c1`, the pKi in [1] was 9.60.

`COc1cccc(C#Cc2csc(Cl)n2)c1` gave a pKi in assay [1] of 8.09.

In turn, `N#Cc1cccc(C#Cc2csc(Cl)n2)c1` gave a pKi in [1] of 9.57.

The compound `N#CCc1cccc(C#Cc2csc(I)n2)c1` gave a pKi in assay [1] of 7.63.

Take `N#Cc1cccc(C#Cc2csc(I)n2)c1`: in [1], the pKi was 8.38.

The compound `N#Cc1cc(F)cc(C#Cc2csc(I)n2)c1` had a pKi in assay [1] of 8.89.

With `N#Cc1cc(F)cc(C#Cc2csc(CF)n2)c1`, the pKi in [1] was 10.44.

The compound `Cc1nc(C#Cc2cc(F)cc(C#N)c2)cs1` showed a pKi in [1] of 10.10.

As for `N#Cc1cc(F)cc(C#Cc2csc(F)n2)c1`, the pKi in assay [2], in assay [3], in assay [4], in assay [5], in assay [6] and in [7] was below 5.00 throughout. In addition, the pKi (on Histamine H4 receptor; in assay [8]; in assay [9]; in assay [10]; on D(2) dopamine receptor; in [11]) was below 5.00 each time. Further, the pKi (in assay [12]; in assay [13]; in assay [14]; in assay [15]; in assay [16]; on D(4) dopamine receptor) was below 5.00 in each case. The pKi (on Histamine H1 receptor; on Histamine H2 receptor; in assay [17]; in assay [18]; in [19]; in assay [20]) was below 5.00 each time. For the same compound, the pKi in assay [21], in [22], in [23], in assay [24], in assay [25] and in [26] was below 5.00 throughout. Moreover, the pKi in [1] is 9.55; on Mu-type opioid receptor, below 5.00; in assay [27] it was below 5.00; at D(3) dopamine receptor it was below 5.00; in [28], below 5.00; in [29], below 5.00. Moreover, the pKi in assay [30], in [31], in assay [32], in assay [33], in [34] and in [35] was below 5.00 throughout. Moreover, the pKi (in assay [36]; in assay [37]; at D(1B) dopamine receptor; in assay [38]; in assay [39]; on D(1A) dopamine receptor) was below 5.00 each time. The pKi (at Histamine H3 receptor; in [40]; in [41]) was below 5.00 throughout.

In turn, `N#CCc1cccc(C#Cc2csc(F)n2)c1` had a negative-log Ki (pKi) in [1] of 8.41.

In the case of `COc1cccc(C#Cc2csc(Br)n2)c1`, the pKi in assay [1] was 7.65.

The values are drawn from ChEMBL document CHEMBL1671821, “Syntheses of 2-amino and 2-halothiazole derivatives as high-affinity metabotropic glutamate receptor subtype 5 ligands and potential radioligands for in vivo imaging” (J Med Chem, 2011).
